Data on ten molecules can be found in paper PMC4969713 (Journal of Alzheimer's Disease, 2016).

Data set [1] concerns male BALB/c mice. The experiment in a line: Elevated Plus-Maze. Format: in vivo. The settings on record: IP, Buspirone 5 mg/kg. The procedure, abridged:
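Elevated plus-maze in mice. Read-outs were open/closed arm time ratio, open/closed visit ratio, defecations and total visits. Each treated group was compared with the placebo group by Student t-test.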

Another data set concerns male SHK mice. Kind of data set: Apomorphine-induced disruption of pre-pulse inhibition. It counts as in vivo. The settings on record: IP; apomorphine 20 mg/kg; Haloperidol 1 mg/kg. The procedure, abridged: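 Male SHK mice received apomorphine as the pro-psychotic agent to disrupt pre-pulse inhibition. Groups: untreated control, apomorphine alone, haloperidol 1 mg/kg as positive control, and test compound at several doses. Groups were compared with the apomorphine-only group by Student test.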

Data set [2] deals with BALB/c mice. Kind of data set: Open Field test. The settings on record: IP; Lorazepam 0.05 mg/kg, AVN-101 0.2 mg/kg. Format: in vivo. The gist of the method:
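Male BALB/c mice received lorazepam 30 min or test compound 5 min before testing; controls received saline, with at least 8 per group. Time in the central zone was recorded during a 10-min exploration. Comparison with the control group used ANOVA with Fisher LSD.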

The test system of data set [3] is male BALB/c mice. The experiment in a line: Elevated Platform test. The settings on record: IP; Lorazepam 0.05 mg/kg, AVN-101 0.2 mg/kg; initial 2 min. It counts as in vivo.
The nature of the next data set: Caco-2 permeability. The settings on record: human. For orientation: Caco-2 cells form a polarised layer with tight junctions and transporters.
In another data set the target is 5-HT2B receptor (Homo sapiens, UniProt P41595). The settings on record: at 1μM; cited from earlier work.
In another data set the target is T1, 5-HT2C receptor (Homo sapiens, UniProt P28335).
T1 sequence (P28335 33-458): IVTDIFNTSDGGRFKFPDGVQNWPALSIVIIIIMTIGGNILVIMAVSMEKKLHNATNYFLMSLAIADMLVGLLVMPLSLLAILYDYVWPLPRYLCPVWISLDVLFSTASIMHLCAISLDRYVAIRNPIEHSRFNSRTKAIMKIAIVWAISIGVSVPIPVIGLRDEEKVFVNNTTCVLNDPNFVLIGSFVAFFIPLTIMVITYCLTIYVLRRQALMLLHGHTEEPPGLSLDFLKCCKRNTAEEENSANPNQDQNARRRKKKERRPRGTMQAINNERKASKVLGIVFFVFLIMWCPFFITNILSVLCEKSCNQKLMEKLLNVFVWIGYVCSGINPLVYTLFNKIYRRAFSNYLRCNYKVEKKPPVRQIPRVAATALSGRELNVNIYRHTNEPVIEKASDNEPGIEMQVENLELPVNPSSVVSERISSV
The settings on record: at 1μM; cited from earlier work.

A further data set has as its target 5-HT2A receptor (Homo sapiens, UniProt P28223). The settings on record: at 1μM; cited from earlier work.
Data set [4] deals with male BALB/c mice. The settings on record: acute pre-dosing; cited from earlier work.
The test system of data set [5] is male BALB/c mice. Kind of data set: Novel object recognition, scopolamine-induced. It counts as in vivo. The settings on record: 1.0 mg/kg scopolamine; memantine 10 mg/kg; SB-742457 0.2 or 1.0 mg/kg. The gist of the method:
(§1)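 All drugs were dissolved in saline and given IP; control animals received saline vehicle. Each group had at least 8 male BALB/c mice. Read-out was novel object recognition index, reported as mean ± SE.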

For data set [6], the system named is male BALB/c mice. The experiment in a line: Novel object recognition, MK-801-induced. Format: in vivo. The settings on record: 0.2 mg/kg MK-801; memantine 10 mg/kg; SB-742457 0.2 or 1.0 mg/kg. The procedure, abridged:
as §1

For data set [7], the target named is T2, 5-HT7 receptor (Homo sapiens, UniProt P34969). The settings on record: at 1μM; cited from earlier work.
Data set [8] deals with T2, 5-HT7 receptor. The experiment in a line: Radioligand binding competition, 5-HT7.
The subject of data set [9] is male BALB/c mice. The experiment in a line: Passive avoidance, scopolamine-induced amnesia, mice. It counts as in vivo. The settings on record: highest dose tested, 1 mg/kg.
The subject of the next data set is 5-HT1B receptor. The settings on record: at 1μM; cited from earlier work.
The subject of data set [10] is BALB/c mice. The experiment in a line: Morris water maze, scopolamine-induced amnesia. Format: in vivo. The settings on record: IP; AVN-101 0.2 mg/kg; Tacrine 3 mg/kg; donepezil 1 mg/kg; scopolamine 1.5 mg/kg. The procedure, abridged:
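Scopolamine-induced amnesia model in male BALB/c mice. Read-out was time spent in the quadrant where the escape platform had been during the two preceding training days, reported as mean ± SE.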

The next data set has as its system Monkeys (Macaca mulatta). Kind of data set: Q-T interval, monkeys. It counts as in vivo. The settings on record: 15 mg/kg IV.
For a further data set, the system named is femur bone marrow cells. Kind of data set: Chromosomal aberrations in femur bone marrow cells. The settings on record: 20 mg/kg PO single dose, males. Format: in vivo, mice. The gist of the method:
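Mice 8–12 weeks old, male and female, were dosed orally with test compound or cyclophosphamide 20 mg/kg. Schedule was single dose with kill at 24 h, or qd for 5 days with kill 6 h after the last dose. Colchicine 4 mg/kg was given orally 2.5 h before decapitation. Femur marrow was put into 0.55% KCl at 37°C for 15 min, then spun. Scoring covered 100 metaphases per animal (500 per group), expressed as % aberrant cells.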

In data set [11] the test system is BALB/c mice. Kind of data set: Passive avoidance, MK-801-induced amnesia, mice. It counts as in vivo. The settings on record: IP.

T2 sequence (P34969 whole entry): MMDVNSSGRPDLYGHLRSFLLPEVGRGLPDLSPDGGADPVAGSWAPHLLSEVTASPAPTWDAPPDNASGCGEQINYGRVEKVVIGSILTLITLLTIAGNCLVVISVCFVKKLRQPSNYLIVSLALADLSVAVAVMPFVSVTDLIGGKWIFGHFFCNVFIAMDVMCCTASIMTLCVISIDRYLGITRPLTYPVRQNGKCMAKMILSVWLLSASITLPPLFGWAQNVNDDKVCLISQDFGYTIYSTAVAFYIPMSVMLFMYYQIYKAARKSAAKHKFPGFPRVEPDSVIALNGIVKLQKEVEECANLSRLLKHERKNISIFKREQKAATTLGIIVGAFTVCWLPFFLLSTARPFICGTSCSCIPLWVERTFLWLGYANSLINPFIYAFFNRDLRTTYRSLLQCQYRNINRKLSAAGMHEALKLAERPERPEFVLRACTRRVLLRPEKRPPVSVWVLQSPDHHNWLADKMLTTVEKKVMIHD
Chain of 5-HT2B receptor (P41595 whole entry): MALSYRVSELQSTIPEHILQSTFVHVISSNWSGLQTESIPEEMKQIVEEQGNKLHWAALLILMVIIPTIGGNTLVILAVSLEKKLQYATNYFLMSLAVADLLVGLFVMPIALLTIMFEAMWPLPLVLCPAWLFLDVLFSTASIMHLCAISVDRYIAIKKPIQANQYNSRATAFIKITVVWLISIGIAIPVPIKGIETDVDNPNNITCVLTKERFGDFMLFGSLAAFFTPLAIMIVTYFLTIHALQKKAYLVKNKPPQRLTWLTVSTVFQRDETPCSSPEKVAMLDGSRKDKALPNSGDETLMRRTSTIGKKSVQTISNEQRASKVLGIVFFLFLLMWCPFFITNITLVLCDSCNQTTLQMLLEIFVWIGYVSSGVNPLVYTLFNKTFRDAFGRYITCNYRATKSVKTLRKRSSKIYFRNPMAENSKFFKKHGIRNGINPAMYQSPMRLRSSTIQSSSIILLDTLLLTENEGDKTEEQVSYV
Chain of 5-HT2A receptor (P28223 whole entry): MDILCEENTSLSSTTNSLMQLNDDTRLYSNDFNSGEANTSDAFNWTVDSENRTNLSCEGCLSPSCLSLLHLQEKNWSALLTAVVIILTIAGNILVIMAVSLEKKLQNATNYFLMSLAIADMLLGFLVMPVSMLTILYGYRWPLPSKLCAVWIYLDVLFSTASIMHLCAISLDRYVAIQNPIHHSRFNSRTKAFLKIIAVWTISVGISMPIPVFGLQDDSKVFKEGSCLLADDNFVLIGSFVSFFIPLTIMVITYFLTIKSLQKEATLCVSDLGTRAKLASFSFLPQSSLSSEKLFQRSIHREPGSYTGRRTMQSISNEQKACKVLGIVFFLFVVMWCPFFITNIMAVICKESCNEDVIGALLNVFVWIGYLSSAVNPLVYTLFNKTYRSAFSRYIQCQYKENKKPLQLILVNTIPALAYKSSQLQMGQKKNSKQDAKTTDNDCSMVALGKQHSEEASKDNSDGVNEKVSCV

Regarding `O=C1CC2(CCCC2)CC(=O)N1CCCCN1CCN(c2ncccn2)CC1` [Buspirone, reference compound], the “locomotion (total number of arm visits)” value in the data set on male BALB/c mice [1] (M1 5 or 20 mg/kg, M2 1 and 5 mg/kg) was “had no effect on total number of arm visits”. Moreover, the “anxiolytic effect (open/closed arm time and visits, defecations)” value with male BALB/c mice [1] (M2 0.05, 0.5, 1.0, 5.0 mg/kg) is recorded as “clear anxiolytic effects”.

As to `O=C(CCCN1CCC(O)(c2ccc(Cl)cc2)CC1)c1ccc(F)cc1` [Haloperidol, reference compound], the “effect on apomorphine-induced disruption of PPI” value in the data set on male SHK mice is on record as “able to prevent”.

As to `O=C1Nc2ccc(Cl)cc2C(c2ccccc2Cl)=NC1O` (centres unmarked) [Lorazepam, reference compound], in the data set with BALB/c mice [2], the “time spent in the central area” value is on record as “significant anxiolytic effect”. Also, the “duration of freezing behavior” value in the data set with male BALB/c mice [3] was “significantly reduced duration of the freezing behavior”.

Broadly, the Papp is the rate of passage across a membrane or cell layer, normalised by area and donor concentration. Lower therefore signals slow passage. For orientation: Papp B→A means the apparent permeability from the basolateral to the apical side of a cell layer. `COC(=O)c1ccccc1-c1c2ccc(=N)cc-2oc2cc(N)ccc12` [Rhodamine123, reference compound]: in the data set “Caco-2 permeability”, the Papp turned out to be 0.6 ± 0.2 ×10⁻⁶ cm/s and the Papp B→A stood at 6.8 ± 0.4 ×10⁻⁶ cm/s.

For orientation: IC50 means the midpoint of a concentration-inhibition curve. The low end stands for inhibition by little substance, the high end for a need for much substance. Consider `O=S(=O)(c1ccccc1)c1cnc2c(N3CCNCC3)cccc2c1` [SB-742457], for which the radioligand displacement on 5-HT2B receptor is given as 88%; on 5-HT2C receptor it was 85%; on 5-HT2A receptor, 91%; in the data set with 5-HT1B receptor, 86%. The “effective dose range, scopolamine-induced amnesia passive avoidance” value in the data set on male BALB/c mice [4] is 0.5 to 4.5 mg/kg. Besides, the “effect on deficit in novel object recognition” value in the data set on male BALB/c mice [5] and in the data set on male BALB/c mice [6] was “not statistically effective” throughout. For the same molecule, on 5-HT7 receptor [7], the binding inhibition is reported as around 25%. This molecule yielded an IC50 at 5-HT7 receptor [8] of 1270 nM. Moreover, the preventative effect entry in the data set with male BALB/c mice [9] is on record as “very mild preventative effect”.

In the case of `Nc1c2c(nc3ccccc13)CCCC2` [Tacrine], in the data set with BALB/c mice [10], the “effect on scopolamine-induced amnesia (time in platform quadrant)” value was “significant prevention”.

In the case of `CCCCc1oc2ccccc2c1C(=O)c1cc(I)c(OCCN(CC)CC)c(I)c1` [amiodaron, reference compound], the “effect on heart rate” value in the data set on Monkeys (Macaca mulatta) is “no effect on the heart rate”.

`O=P1(N(CCCl)CCCl)NCCCO1` (centres unmarked) [cyclophosphomide, reference compound]: in the data set with femur bone marrow cells, the “Cells with multiple aberrations” value was found to be 6.2%; the “Total altered metaphases (%)” value turned out to be 20.8 ± 1.8%; the “cells with aberration, Double fragment” value stood at 0.4%; the “cells with aberration, Single fragment” value worked out at 19.8%. In addition, in the data set with femur bone marrow cells, the “cells with aberration, exchanges” value is on record as 1.0% and the “cells with aberration, gaps” value was determined as 0.2%.

For `COc1cc2c(cc1OC)C(=O)C(CC1CCN(Cc3ccccc3)CC1)C2` (centres unmarked) [donepezil], the “effect on scopolamine-induced amnesia (time in platform quadrant)” value with BALB/c mice [10] is “not as effective”.

Regarding `CC12CC3CC(C)(C1)CC(N)(C3)C2` [memantine], the “effect on deficit in novel object recognition” value in the data set on male BALB/c mice [5] and in the data set with male BALB/c mice [6] was “not statistically effective” in each case. For the same molecule, the “effect on MK-801-induced amnesia” value in the data set with BALB/c mice [11] is “not active”.
